Holding throughout (type): functional
In one assay the test system is L5178Y. The experiment in a line: Cytotoxicity against mouse L5178Y cells after 72 hrs by MTT assay. The settings on record: read-out: ED50 (the source's name). A digest of the protocol:
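L5178y mouse lymphoma cells in Eagle's MEM plus 10% horse serum, roller tube culture; cultures started at 5×1000 cells/mL, exposed to 0.3–20 μg/mL, incubated 72 h at 37 °C. Growth assessed by MTT assay and by cell counting; ED50 reported in μg/mL.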

Assay [1] relates to Spodoptera littoralis. The experiment in a line: Insecticidal activity against Spodoptera littoralis neonate larvae assessed as inhibition of larval growth at 132 ppm administered with artificial diet after 6 days by chronic feeding experiment relative to control. The note with it: 144 h. In outline:
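Neonate S. littoralis larvae (n = 20) from a laboratory colony, fed artificial diet spiked at 132 ppm for 6 days; survival and weight of surviving larvae recorded and expressed as growth inhibition versus untreated controls.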

A further assay relates to Staphylococcus aureus. As to the kind of experiment: Antibacterial activity against Staphylococcus aureus ATCC 25923 at 100 ug after 24 hrs by agar plate diffusion assay. The note with it: ATCC 25923, 24 h, read-out: IZ. A digest of the protocol: (§1)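 Sterile susceptibility disks (5 mm diameter) loaded with 100 μg compound, placed on agar plates seeded with test bacterium (B. subtilis 168, S. aureus ATCC 25923, E. coli ATCC 25922); plates incubated 24 h at 37 °C, then inhibition zone diameter read.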

A further assay has as its system Bacillus subtilis. As to the kind of experiment: Antibacterial activity against Bacillus subtilis 168 at 100 ug after 24 hrs by agar plate diffusion assay. The note with it: Bacillus subtilis, 168, 24 h; read-out: IZ. A digest of the protocol: as §1
Assay [2] relates to Spodoptera littoralis. The experiment in a line: Insecticidal activity against Spodoptera littoralis neonate larvae assessed as inhibition of larval growth drug administered with artificial diet after 6 days by chronic feeding experiment. A digest of the protocol:
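Dose-response feeding assay: neonate S. littoralis larvae (n = 20) held 6 days on artificial diet spiked at 26–132 ppm; survival and surviving-larva weights compared with controls, ED50 (ppm) derived by probit analysis of the dose-response curve.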

≈ marks a conversion by molar mass, not a printed value.

Take `O=C1CCCN2[C@@H](CC1)C[C@]13CN4CCCC/C=C\CC[C@](O)(C=C(c5nccc6c5[nH]c5ccccc56)C1CC4)[C@H]23` (some centres undefined) [MANZAMINE E]: the EC50 in the assay with L5178Y worked out at 6.6 µg/mL (≈ 11.7 µM). Moreover, in the assay with Spodoptera littoralis [1], the inhibition – broadly, the drop in the measured response relative to a control, in per cent – at 132 ppm turned out to be 0%.

For `O[C@]12C=C(c3nccc4c3[nH]c3ccccc34)[C@@H]3CCN(CCCC/C=C\CC1)C[C@@]31CC/C=C\CCCCN[C@H]12` [MANZAMINE J], the EC50 in the assay with L5178Y turned out to be 25 µg/mL (≈ 45.4 µM). Moreover, the inhibition at 132 ppm in the assay on Spodoptera littoralis [1] amounted to 2%.

`O[C@]12C=C(c3nccc4c3[nH]c3ccccc34)[C@@H]3CCN(CCCC/C=C\CC1)C[C@@]31C[C@@H]3/C=C\CCCCN3[C@H]12` [MANZAMINE A]: the EC50 in the assay on L5178Y worked out at 1.8 µg/mL (≈ 3.28 µM). For the same compound, the inhibition at 132 ppm with Spodoptera littoralis [1] came out at 80%. In addition, the zone of inhibition at 100 µg/disc in the assay with Staphylococcus aureus and in the assay with Bacillus subtilis was 7 mm each time. In addition, the ED50 with Spodoptera littoralis [2] amounted to 35 ppm.

As for `O=C1CCCN2[C@@H](CC1)C[C@]13CN4CCCC/C=C\CC[C@](O)(C=C(c5nccc6c5[nH]c5c(O)cccc56)C1CC4)[C@H]23` (some centres undefined) [MANZAMINE F], the EC50 with L5178Y amounted to 2.3 µg/mL (≈ 3.96 µM). In the assay on Spodoptera littoralis [1], the inhibition at 132 ppm was determined as 50.6%.

As for `[O-][N+]1=C(C2=C[C@@]3(O)CC/C=C\CCCCN4CC[C@@H]2[C@]2(C[C@@H]5/C=C\CCCCN5[C@H]23)C4)c2[nH]c3ccccc3c2CC1`, in the assay with L5178Y, the EC50 was 1.6 µg/mL (≈ 2.82 µM). In the assay with Spodoptera littoralis [1], the inhibition at 132 ppm is 26.4%.

Turning to `O[C@]12C=C(c3nccc4c3[nH]c3ccccc34)C3CCN(CCCC/C=C\CC1)C[C@@]31C[C@]34CC[C@H](CCCN3[C@H]12)O4` (some centres undefined) [6-Deoxymanzamine X], the EC50 in the assay on L5178Y stood at 1.8 µg/mL (≈ 3.19 µM). Moreover, in the assay with Spodoptera littoralis [1], the inhibition at 132 ppm was 18.5%.

Consider `[O-][n+]1ccc2c([nH]c3ccccc32)c1C1=C[C@@]2(O)CC/C=C\CCCCN3CC[C@@H]1[C@]1(CC/C=C\CCCCN[C@H]12)C3`, for which the EC50 in the assay on L5178Y amounted to 3.2 µg/mL (≈ 5.65 µM). In addition, in the assay with Spodoptera littoralis [1], the inhibition at 132 ppm turned out to be 16.2%.

For `[O-][n+]1ccc2c([nH]c3ccccc32)c1C1=C[C@@]2(O)CC/C=C\CCCCN3CC[C@@H]1[C@]1(C[C@@H]4/C=C\CCCCN4[C@H]12)C3`, in the assay on L5178Y, the EC50 stood at 1.6 µg/mL (≈ 2.83 µM). Moreover, the inhibition at 132 ppm in the assay with Spodoptera littoralis [1] was 9.5%.

The record behind these values is ChEMBL document CHEMBL1158283, “Four new bioactive manzamine-type alkaloids from the Philippine marine sponge Xestospongia ashmorica” (1996).
